{
  "source": "PubChem BioAssay AID652196",
  "about": "(Vanderbilt Specialized Chemistry Center, 2013)",
  "data": [
    {"target": "Metabotropic glutamate receptor 5 (Rattus norvegicus) (UniProt P31424)", "sequence (P31424 whole entry, looked up)": "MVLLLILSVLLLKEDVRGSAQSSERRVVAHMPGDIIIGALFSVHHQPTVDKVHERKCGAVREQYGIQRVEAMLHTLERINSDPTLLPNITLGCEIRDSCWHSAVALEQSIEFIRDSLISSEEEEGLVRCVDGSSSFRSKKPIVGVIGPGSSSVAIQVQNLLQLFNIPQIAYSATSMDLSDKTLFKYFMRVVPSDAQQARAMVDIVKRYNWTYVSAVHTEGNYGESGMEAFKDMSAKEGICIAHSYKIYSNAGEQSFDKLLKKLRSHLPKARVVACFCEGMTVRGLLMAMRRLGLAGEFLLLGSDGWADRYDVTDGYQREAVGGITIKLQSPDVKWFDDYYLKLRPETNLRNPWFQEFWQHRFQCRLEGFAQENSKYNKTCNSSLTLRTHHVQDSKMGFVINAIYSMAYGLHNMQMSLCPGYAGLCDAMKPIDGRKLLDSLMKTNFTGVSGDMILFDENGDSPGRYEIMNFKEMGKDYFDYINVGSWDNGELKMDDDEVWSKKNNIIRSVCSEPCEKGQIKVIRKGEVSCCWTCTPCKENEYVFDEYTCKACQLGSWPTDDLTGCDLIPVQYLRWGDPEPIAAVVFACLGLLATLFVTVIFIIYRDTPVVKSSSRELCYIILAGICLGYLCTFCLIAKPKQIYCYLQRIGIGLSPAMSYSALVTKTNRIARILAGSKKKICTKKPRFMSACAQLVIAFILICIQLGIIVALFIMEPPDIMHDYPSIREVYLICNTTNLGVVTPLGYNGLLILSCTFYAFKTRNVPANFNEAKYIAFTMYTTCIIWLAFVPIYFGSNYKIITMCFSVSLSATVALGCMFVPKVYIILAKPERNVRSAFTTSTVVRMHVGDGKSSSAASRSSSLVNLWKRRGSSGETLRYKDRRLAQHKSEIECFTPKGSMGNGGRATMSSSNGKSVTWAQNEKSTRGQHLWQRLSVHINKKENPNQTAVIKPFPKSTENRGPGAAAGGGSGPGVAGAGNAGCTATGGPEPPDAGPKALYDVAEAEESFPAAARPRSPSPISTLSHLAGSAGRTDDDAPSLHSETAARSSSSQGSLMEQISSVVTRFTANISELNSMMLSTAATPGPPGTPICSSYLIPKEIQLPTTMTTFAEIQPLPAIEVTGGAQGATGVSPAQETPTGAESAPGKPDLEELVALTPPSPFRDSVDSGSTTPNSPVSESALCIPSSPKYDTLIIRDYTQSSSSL", "assay": "mGlu5 allosteric site binding affinity, dose response, biochemical, rat, HEK293A membranes, [3H]methoxyPEPy, full curve (AID 652196)", "conditions": "rmGlu5 HEK293A membranes, [3H]methoxyPEPy displacement", "how_it_was_run": "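Evaluation: Ki from radioligand displacement | Material: Rat mGlu5 HEK293A cell membranes | Reagent: Radioligand [3H]methoxyPEPy at 2 nM | Compound: 10 doses, 0.1 nM–10 µM, 1% DMSO | Medium: HEPES-buffered HBSS with probenecid, pH 7.4 | Signal: Filter binding with scintillation counting | Times: Membrane, radioligand and compound incubation 1 h at room temperature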", "units": {"Ki": "nM"}, "values": [
      {"smiles": "O=C(c1ccc(C#Cc2cccc(F)c2)cn1)N1CCCCCC1", "Ki": 18.7},
      {"smiles": "CC1CCN1C(=O)c1ccc(C#Cc2cccc(F)c2)cn1", "note": "(centres undefined)", "Ki": 5.4},
      {"smiles": "O=C(c1ccc(C#Cc2cccc(F)c2)cn1)N1CC(F)C1", "Ki": 48.7},
      {"smiles": "O=C(c1ccc(C#Cc2cccc(F)c2)cn1)N1CC2CC2C1", "note": "(centres undefined)", "Ki": 18.2},
      {"smiles": "O=C(c1ccc(C#Cc2cccc(F)c2)cn1)N1CCC(F)(F)C1", "Ki": 19},
      {"smiles": "O=C(c1ccc(C#Cc2cccc(F)c2)cn1)N1CCOCC1", "Ki": 67.7},
      {"smiles": "O=C(c1ccc(C#Cc2cccc(F)c2)cc1)N1CCC1", "Ki": 29.6},
      {"smiles": "O=C(c1ccc(C#Cc2cccc(F)c2)cn1)N1CCC1", "Ki": 51.6},
      {"smiles": "O=C(c1ccc(C#Cc2cccc(F)c2)cn1)N1CCCCC1", "Ki": 12.1}
    ]}
  ]
}
